Measured values from PubChem BioAssay AID504818 (Southern Research Specialized Biocontainment Screening …, 2011).
Where “and” joins values, the source holds several entries; their conditions need not be identical. Identical values can stand only once. Calls of active or inactive are those of the source.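 How the source made its calls: active means any dose giving under 70% viability, per first replicate; inactive means the rest.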

System: not listed separately
Test: HEp-2 cell cytotoxicity, SAR follow-up, cytotoxicity control for RSV inhibitor project, synthesized compounds, set 8 (AID 504818)
Conditions: HEp-2 viability, ATP luminescence; at 50 µM (top of the series)
In short: (§1)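 Material: uninfected HEp-2 human cells, ATP-based viability; Amount: 10,595 HEp-2 cells per well; Timing: 6 d compound exposure, 37 °C; Dosing: 8-point twofold dilution series, 0.39–50 µM final, 0.5% DMSO; Signal: ATP luminescence (CellTiter-Glo); Replication: each concentration tested in triplicate; Benchmarks: cell-only wells as 100% reference; Buffer or medium: DMEM/F12 with HI-FBS.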

Row | Compound | viability
1 | Cc1ccc(NC(=O)C2CCCN2S(C)(=O)=O)c(C)c1 (stereo unspecified) | 96.3% (inactive)
2 | Cc1ccc(NC(=O)C(C)NS(=O)(=O)c2cccc3cccnc23)c(C)c1 (stereo unspecified) | 77.7% (inactive)
3 | Cc1ncccc1NC(=O)[C@@H]1CCCN1S(=O)(=O)c1cccc2cccnc12 | 72.6% (inactive)
4 | COc1ccc(C)cc1NC(=O)[C@@H]1CCCN1S(=O)(=O)c1cccc2cccnc12 | 82% (inactive)

System: HEp-2 viability, ATP luminescence
Test: as above
Conditions: not given
In short: as §1

Row | Compound | CC50
5 | Cc1ccc(C(C)(C)C)cc1NC(=O)[C@@H]1CCCN1S(=O)(=O)c1cccc2cccnc12 | 6.2 µM
6 | Cc1ccc(C(F)(F)F)cc1NC(=O)[C@@H]1CCCN1S(=O)(=O)c1cccc2cccnc12 | 3.7 µM
7 | COCCCNC(=O)c1ccc(Cn2c(=O)c3ccccc3n(C)c2=O)cc1 | 15 µM
8 | Cc1ccc(Cl)c(NC(=O)[C@@H]2CCCN2S(=O)(=O)c2cccc3cccnc23)c1 | 13.6 µM
9 | Cc1ccc(NC(=O)[C@@H]2CCCN2S(=O)(=O)c2cccc3cccnc23)cc1 | 33.1 µM
10 | Cc1ccc(NC(=O)[C@H]2CCCN2S(=O)(=O)c2cccc3cccnc23)c(C)c1 | 40.9 µM
11 | CC(C)c1ccccc1NC(=O)[C@@H]1CCCN1S(=O)(=O)c1cccc2cccnc12 | 30.1 µM
12 | O=C(Nc1ccccc1)[C@@H]1CCCN1S(=O)(=O)c1cccc2cccnc12 | 38.4 µM
13 | COCCCNC(=O)c1ccc(Cn2c(=O)c3ccccc3n(Cc3cc(C)on3)c2=O)cc1 | 7 µM
14 | Cc1ccc(C)c(NC(=O)[C@@H]2CCCN2S(=O)(=O)c2cccc3cccnc23)c1 | 36.2 µM and 32.9 µM
15 | Cc1cccc(NC(=O)[C@@H]2CCCN2S(=O)(=O)c2cccc3cccnc23)c1 | 20.8 µM
16 | Cc1ccc(Cn2c(=O)n(Cc3ccc(C(=O)NC(C)(C)C)cc3)c(=O)c3ccccc32)cc1 | 10.2 µM
17 | Cc1ccc(F)cc1NC(=O)[C@@H]1CCCN1S(=O)(=O)c1cccc2cccnc12 | 22.5 µM
18 | Cc1ccc(Cl)cc1NC(=O)[C@@H]1CCCN1S(=O)(=O)c1cccc2cccnc12 | 9.25 µM
19 | Cc1ccc(C(C)C)cc1NC(=O)[C@@H]1CCCN1S(=O)(=O)c1cccc2cccnc12 | 10.6 µM
20 | Cc1ccc(NC(=O)[C@@H]2CCCN2S(=O)(=O)c2cccc3cccnc23)c(C)c1 | 33 µM
21 | Cc1ccc(NC(=O)C2CCCN2S(=O)(=O)c2cccc3ccccc23)c(C)c1 (stereo unspecified) | 18.4 µM
22 | COCCCNC(=O)c1ccc(Cn2c(=O)c3ccc(Br)cc3n(Cc3ccc(C)cc3)c2=O)cc1 | 39 µM
23 | Cc1cccc(NC(=O)[C@@H]2CCCN2S(=O)(=O)c2cccc3cccnc23)c1C | 49.5 µM
24 | Cc1cc(C)cc(NC(=O)[C@@H]2CCCN2S(=O)(=O)c2cccc3cccnc23)c1 | 32.2 µM
25 | CCCn1c(=O)n(Cc2ccc(C(=O)NCCCOC)cc2)c(=O)c2ccccc21 | 22.8 µM
26 | Cc1ccc(NC(=O)C2CCCN2S(=O)(=O)c2cccc3cccnc23)c(C)c1 (stereo unspecified) | 33.4 µM
